{
  "source": "paper PMC11066147",
  "about": "(Heliyon, 2024)",
  "key": {"PfHsp70-1 [1]": {"molecular_target": "T1, PfHsp70-1 (Plasmodium falciparum, UniProt Q8IB24)", "T1 sequence (Q8IB24 1-677)": "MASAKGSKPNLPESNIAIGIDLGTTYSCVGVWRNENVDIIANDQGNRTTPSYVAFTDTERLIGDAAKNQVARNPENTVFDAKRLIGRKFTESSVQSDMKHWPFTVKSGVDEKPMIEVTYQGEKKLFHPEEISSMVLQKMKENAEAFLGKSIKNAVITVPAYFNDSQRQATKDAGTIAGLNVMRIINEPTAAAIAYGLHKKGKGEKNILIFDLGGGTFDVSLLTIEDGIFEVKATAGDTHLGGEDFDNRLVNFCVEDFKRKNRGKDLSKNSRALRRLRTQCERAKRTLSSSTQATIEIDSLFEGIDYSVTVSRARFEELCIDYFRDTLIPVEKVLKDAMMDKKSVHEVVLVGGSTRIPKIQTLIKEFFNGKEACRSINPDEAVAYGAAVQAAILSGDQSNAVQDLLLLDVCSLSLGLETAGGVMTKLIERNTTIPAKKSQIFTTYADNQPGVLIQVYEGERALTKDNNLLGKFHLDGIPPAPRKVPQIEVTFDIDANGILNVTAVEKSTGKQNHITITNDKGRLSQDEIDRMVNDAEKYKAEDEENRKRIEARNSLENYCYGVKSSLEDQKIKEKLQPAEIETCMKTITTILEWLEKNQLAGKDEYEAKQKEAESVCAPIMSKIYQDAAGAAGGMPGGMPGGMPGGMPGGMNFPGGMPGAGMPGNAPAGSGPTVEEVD", "conditions": "previous study, ref [10], cited from earlier work"}, "PfHsp70-z": {"molecular_target": "T2, PfHsp70-z (Plasmodium falciparum, UniProt Q8IC01)", "T2 sequence (Q8IC01 1-873)": "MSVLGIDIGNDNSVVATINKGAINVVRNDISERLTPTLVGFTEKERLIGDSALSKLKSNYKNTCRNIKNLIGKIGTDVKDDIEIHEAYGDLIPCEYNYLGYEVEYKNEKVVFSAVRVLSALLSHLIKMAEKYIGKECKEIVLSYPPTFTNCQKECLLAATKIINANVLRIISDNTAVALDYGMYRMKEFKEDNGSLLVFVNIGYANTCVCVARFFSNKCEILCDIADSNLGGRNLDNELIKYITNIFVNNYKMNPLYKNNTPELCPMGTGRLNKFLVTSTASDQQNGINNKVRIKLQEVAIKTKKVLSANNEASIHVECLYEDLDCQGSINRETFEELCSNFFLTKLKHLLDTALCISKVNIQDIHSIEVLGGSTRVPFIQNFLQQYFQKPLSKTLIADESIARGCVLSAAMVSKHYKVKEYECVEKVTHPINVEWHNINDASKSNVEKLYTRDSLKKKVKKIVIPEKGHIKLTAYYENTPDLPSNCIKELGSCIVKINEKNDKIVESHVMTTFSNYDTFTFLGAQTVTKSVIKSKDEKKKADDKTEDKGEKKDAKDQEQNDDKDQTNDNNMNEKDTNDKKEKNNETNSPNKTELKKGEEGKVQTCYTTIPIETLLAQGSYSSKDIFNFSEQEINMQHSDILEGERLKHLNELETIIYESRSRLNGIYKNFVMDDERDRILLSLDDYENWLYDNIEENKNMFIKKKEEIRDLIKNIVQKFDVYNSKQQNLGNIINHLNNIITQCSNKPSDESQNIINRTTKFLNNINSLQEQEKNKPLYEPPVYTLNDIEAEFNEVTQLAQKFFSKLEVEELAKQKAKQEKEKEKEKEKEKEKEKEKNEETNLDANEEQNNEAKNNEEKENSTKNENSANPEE", "conditions": "previous study, ref [10], cited from earlier work"}, "PfHsp70-1 [2]": {"molecular_target": "T1, PfHsp70-1", "test": "SPR self-association, immobilised ligand PfHsp70-1", "assay_type": "binding"}, "[3]": {"tested_on": "clients from E. coli ΔdnaK52 cells", "test": "co-affinity assay coupled to LC-MS, clients from E. coli ΔdnaK52", "assay_type": "binding"}, "[4]": {"tested_on": "clients from E. coli JM109 cells", "test": "co-affinity assay coupled to LC-MS, clients from E. coli JM109", "assay_type": "binding", "outline": "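Pull-down bait was His-tagged Hsp70 (wild type or linker-swap variant), immobilised on cobalt resin in TBS (10 mM Tris-HCl pH 7.5, 50 mM NaCl, 10 mM imidazole) for 4 h at 4 °C, then washed 5×. E. coli JM109 lysate (prey) was added overnight at 4 °C, followed by 5 washes. Elution used 290 mM imidazole. Eluates were run on silver-stained SDS-PAGE; unique bands were excised and identified by LC-MS.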"}, "proteins": {"tested_on": "proteins", "conditions": "ref [33]; cited from earlier work"}, "DnaK": {"molecular_target": "DnaK (Escherichia coli, UniProt P0A6Y8)", "sequence (P0A6Y8 whole entry)": "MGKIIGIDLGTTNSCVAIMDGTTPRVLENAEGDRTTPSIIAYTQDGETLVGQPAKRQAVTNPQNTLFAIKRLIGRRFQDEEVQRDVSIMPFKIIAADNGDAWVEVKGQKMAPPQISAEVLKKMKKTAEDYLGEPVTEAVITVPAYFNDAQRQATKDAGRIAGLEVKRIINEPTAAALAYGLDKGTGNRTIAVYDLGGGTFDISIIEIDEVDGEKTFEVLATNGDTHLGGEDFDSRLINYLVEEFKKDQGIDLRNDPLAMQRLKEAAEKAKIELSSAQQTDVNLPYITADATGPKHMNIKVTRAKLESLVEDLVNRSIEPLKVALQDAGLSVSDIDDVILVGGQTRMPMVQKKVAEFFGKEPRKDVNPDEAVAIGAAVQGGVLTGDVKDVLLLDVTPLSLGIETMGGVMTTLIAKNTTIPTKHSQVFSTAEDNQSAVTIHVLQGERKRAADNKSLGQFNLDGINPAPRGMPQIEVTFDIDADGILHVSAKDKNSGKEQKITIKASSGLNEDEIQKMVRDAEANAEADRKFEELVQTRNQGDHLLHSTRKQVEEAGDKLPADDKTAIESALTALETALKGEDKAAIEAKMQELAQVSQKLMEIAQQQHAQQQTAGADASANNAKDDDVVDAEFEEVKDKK", "conditions": "SPR; presence of ATP"}},
  "note": "“Also recorded” adds a separate entry of the source.",
  "data": [
    {"substance": "GFRNNNMYRF", "values": [
      {"measurement": "effect of nucleotide on peptide affinity", "setting": "PfHsp70-1 [1]", "result": "regulated by ADP/ATP"},
      {"measurement": "peptide preference", "setting": "PfHsp70-1 [1]; vs GFRLLLMYRF", "result": "preferentially bind to the Asp-enriched peptide"},
      {"measurement": "effect of nucleotide on peptide binding", "setting": "PfHsp70-z", "result": "nucleotide independent"},
      {"measurement": "peptide preference", "setting": "PfHsp70-z; vs GFRLLLMYRF", "result": "preferentially bind to the Asp-enriched peptide"}
    ]},
    {"substance": "PfHsp70-1: canonical cytosolic Hsp70 chaperone of Plasmodium falciparum, recombinant", "values": [
      {"measurement": "self-association without nucleotide vs ADP", "setting": "PfHsp70-1 [2]", "result": "comparable affinity in the absence of nucleotide and in the presence of ADP"},
      {"measurement": "effect of ATP on self-association", "setting": "PfHsp70-1 [2]; ATP vs apo- or ADP-states", "result": "tenfold increase; also recorded: promoted by ATP"}
    ]},
    {"substance": "GFRLLLMYRF", "values": [
      {"measurement": "effect of nucleotide on peptide affinity", "setting": "PfHsp70-1 [1]", "result": "regulated by ADP/ATP"},
      {"measurement": "effect of nucleotide on peptide binding", "setting": "PfHsp70-z", "result": "nucleotide independent"}
    ]},
    {"substance": "DnaK: E. coli Hsp70, recombinant", "values": [
      {"measurement": "association with CH60/GroEL", "setting": "[3]", "result": "associated with DnaK within the E. coli ΔdnaK52 cell background"},
      {"measurement": "number of clients bound", "setting": "[3]", "result": 110, "unit": "clients"},
      {"measurement": "size of another prominent client cluster", "setting": "[3]", "result": "above 100 kDa"},
      {"measurement": "association with CH60/GroEL", "setting": "[4]", "result": "not with DnaK"},
      {"measurement": "pI of a further group of clients", "setting": "[4]", "result": "around 9.5"},
      {"measurement": "pI of majority of clients", "setting": "[4]", "result": "5.5–6.0"},
      {"measurement": "pI of some unique clients", "setting": "[4]", "result": "above 10"},
      {"measurement": "size of most clients", "setting": "[4]", "result": "around 50 kDa"},
      {"measurement": "number of unique clients", "setting": "[4]; unique relative to the other chaperone", "result": 41, "unit": "clients"},
      {"measurement": "number of aggregation-prone (unstable) clients", "setting": "proteins", "result": "~180", "unit": "proteins"},
      {"measurement": "effect of ATP on self-association", "setting": "DnaK", "result": "promoted by ATP"}
    ]}
  ]
}
